Screening data (PubChem BioAssay)
Most compounds without a hit are left out; they make up all but 2.6% or so of the library.
PHOSPHO1 block: PubChem AID 1565. Phosphoethanolamine/phosphocholine phosphatase (Homo sapiens), Q8TCT1. recombinant PHOSPHO1, absorbance phosphatase assay. inhibition, % at 13.3 µM. 290,000 tested, 1.1% active; in the data active = inhibition above about 60%
Target sequence (Q8TCT1 whole entry, looked up): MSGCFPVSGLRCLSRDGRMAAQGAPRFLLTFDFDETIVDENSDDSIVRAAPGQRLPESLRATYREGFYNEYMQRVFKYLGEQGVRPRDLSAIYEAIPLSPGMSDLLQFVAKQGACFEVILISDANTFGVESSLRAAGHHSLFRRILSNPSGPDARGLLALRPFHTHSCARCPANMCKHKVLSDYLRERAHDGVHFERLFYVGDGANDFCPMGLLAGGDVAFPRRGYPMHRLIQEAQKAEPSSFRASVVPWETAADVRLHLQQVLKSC
VIM-2 inhibitor: VIM-2 metallo-beta-lactamase inhibitors, primary screen, biochemical, epi-absorbance readout, Pseudomonas aeruginosa enzyme; purified VIM-2, nitrocefin hydrolysis, epi-absorbance fluorescence; inhibition, % at 5.6 µM; 290,000 tested, 0.89% active; AID 1527, 2009;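 active = inhibition above the mean of all tested compounds plus 3 SD, cutoff set per screening run, cut at about 7.5% in these data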;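 note: red hydrolysis product quenches plate fluorescence so inhibitors raise well fluorescence; 0% = enzyme with DMSO and 100% = DMSO without enzyme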
ASAP1 GAP inh: inhibitors of human ASAP1 ArfGAP activity, primary screen, biochemical, fluorescence polarization; ASAP1-stimulated ARF1 GTP hydrolysis, GDP FP detection; inhibition, % at 16.5 µM; AID 624377, 2012; Arf-GAP with SH3 domain, ANK repeat and PH domain-containing protein 1 (Homo sapiens), …; 360,000 tested, 0.19% active; in the data active = inhibition above about 25%;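 note: 0% = vehicle with enzyme and substrate and 100% = no enzyme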
Target sequence (Q9ULH1 325-724 limits assumed): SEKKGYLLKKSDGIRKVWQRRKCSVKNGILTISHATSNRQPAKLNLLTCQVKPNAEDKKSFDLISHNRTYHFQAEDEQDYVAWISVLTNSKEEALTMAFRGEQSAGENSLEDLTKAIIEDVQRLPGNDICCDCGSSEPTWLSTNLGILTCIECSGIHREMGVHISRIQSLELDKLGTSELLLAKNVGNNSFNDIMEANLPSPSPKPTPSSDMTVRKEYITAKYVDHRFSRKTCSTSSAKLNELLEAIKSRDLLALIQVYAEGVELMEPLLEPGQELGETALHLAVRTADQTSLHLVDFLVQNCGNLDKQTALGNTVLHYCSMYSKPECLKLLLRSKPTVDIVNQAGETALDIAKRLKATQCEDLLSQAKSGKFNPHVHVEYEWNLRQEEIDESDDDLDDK
Calb FLC: C. albicans growth inhibition with fluconazole, primary screen, CaCi-2 strain, Alamar Blue fluorescence; C. albicans CaCi-2 (fluconazole-resistant clinical isolate) + fluconazole, 48 h; growth inhibition, % (concentration not given with the values); 300,000 tested, 0.57% active;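 active = growth inhibition above about 58% in most replicates, limit read from the data, passing the limit was not always enough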;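 note: all wells also contain fluconazole at 8 µg/ml as a sub-toxic cotreatment; 0% = median of DMSO wells and 100% = median of geldanamycin control wells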
ARFGAP1 inh: inhibitors of rat ARFGAP1 GAP activity, primary screen, biochemical, fluorescence polarization, GDP tracer; Arfgap1-stimulated ARF1 GTP hydrolysis, GDP FP detection; 360,000 tested, 0.26% active; inhibition, % at 16.5 µM; AID 651572, 2012;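 active = inhibition above a per-plate limit, mean inhibition of low control wells plus 3 SD, cut at about 25% in these data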;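 note: 0% = DMSO wells with enzyme and 100% = wells lacking Arfgap1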
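system = rat Arfgap1 catalytic domain, aa 1-136 | technique = FP, GDP Alexa 633 tracer displaced from anti-GDP antibody, 620/688 nm | compound = one concentration, 16.5 µM, DMSO 1.26% | medium = HEPES-based buffer, pH 7.5 | timing = compound-enzyme preincubation 20 min, reaction 120 min, detection 60 min, 25 °C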
IMP-1 inh: IMP-1 metallo-beta-lactamase inhibitors, primary screen, biochemical, epi-absorbance readout, Pseudomonas aeruginosa enzyme | inhibition, % at 5.6 µM | purified IMP-1, nitrocefin hydrolysis, epi-absorbance fluorescence | 290,000 tested, 0.45% active | metallo-beta-lactamase IMP-1 (Pseudomonas aeruginosa) | AID 1556, 2009;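 active = inhibition above the mean plus 3 SD of all compounds in the same screening run, cut at about 4.5% in these data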;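 note: 0% = IMP-1 with DMSO and 100% = DMSO wells lacking enzyme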
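Assay system: purified IMP-1; Quantity: IMP-1 0.2 nM before substrate addition; Medium: HEPES buffer pH 7.1 with ZnSO4 and Brij 35; Incubation: 15 min enzyme–compound preincubation, then 25 min nitrocefin reaction, 25 °C; Signal: fluorescence quenching readout, ex 480/em 530 nm; Controls: DMSO with and without IMP-1; Repeats: singlicate testing.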
ARFGAP1 confirm: ARFGAP1 inhibitor hit confirmation, biochemical, fluorescence polarization, triplicate; shares compounds with ARFGAP1 inh; 890 tested, 30% active; ARFGAP1-stimulated ARF1 GTP hydrolysis, GDP tracer FP; inhibition, % at 16.5 µM;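 active = average inhibition over triplicates above the hit cutoff set in the earlier primary screen, cut at about 25% in these data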;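 note: 0% = Arfgap1 plus ARF1-GTP with DMSO and 100% = wells lacking Arfgap1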
An asterisk follows results filed as active; . = no result shown.

SMILES	PHOSPHO1 block	VIM-2 inhibitor	ASAP1 GAP inh	Calb FLC	ARFGAP1 inh	IMP-1 inh	ARFGAP1 confirm
O=C(Nc1ccc(CN2CCOCC2)cc1)c1ccc(-c2cccc(Cl)c2)o1	-117	3	14	-3	32*	2	27*
COc1ccc(CNC(=O)c2sc(=O)n(Cc3ccc(-c4ccccc4)cc3)c2C)cc1OC	.	.	23	.	26*	.	16
N#Cc1ccccc1OCC(O)CS(=O)(=O)c1ccccc1 (configuration not stated)	20	-2	2	-9	-6	-2	.
O=C(O)c1cc(NC(=O)c2cccc(N3C(=O)c4ccccc4C3=O)c2)cc(C(=O)O)c1	18	-2	-16	-4	2	0	.
O=C(N[C@H](CO)Cc1ccccc1)[C@H]1O[C@@H](n2ccc(=O)[nH]c2=O)[C@H](O)[C@@H]1O	.	.	0	.	-8	.	.
COc1cc(OC)cc(C(=O)Nc2ccccc2-c2nnn(CC(=O)Nc3cc(C)on3)n2)c1	32	-5	10	4	25*	-3	31*
CCOC(=O)c1c(S(=O)(=O)Nc2ccccc2OCC)c(C)n(C)c1C	12	-2	-2	6	-6	-4	.
CCCCCc1c(-c2ccc(OC)cc2)ncn1CCc1ccccc1OC	.	.	4	.	-3	.	.
CCc1nc2sc3c(c2c(=S)[nH]1)CC(C)(C)OC3	-60	2	-7	11	-8	-2	.
OCC[C@@H]1C[C@H](O)[C@@H](O)[C@@]2(OCc3cc(C(F)(F)F)ccc32)O1	.	.	5	.	10	.	.
COc1ccc(/C=C/c2nc(N)nc(-c3ccccc3O)n2)cc1OC	-16	1	21	1	30*	-1	38*
C=CCCC1CN(Cc2ccc(OC)cc2)S(=O)(=O)c2c(Oc3cc(C)c(C)c(C)c3)cccc2O1 (configuration not stated)	.	.	9	.	1	.	.
CNC(=S)N1CCC(C(=O)c2ccc(Cl)cc2)CC1	.	.	4	.	2	.	.
Cc1noc(C)c1S(=O)(=O)N1CCCc2nc(-c3ccc(Br)cc3)ccc21	.	.	-4	.	0	.	.
Cc1ccc(NC(=O)N2CC(C)OC(C)C2)cc1[N+](=O)[O-] (configuration not stated)	.	.	-2	.	33*	.	-1
COc1ccc(-c2ccc3c(n2)CCCN3S(=O)(=O)c2c(C)noc2C)cc1	.	.	-7	.	13	.	.
Cc1ccsc1C(=O)OCC(=O)N1CCOCC1	-9	-1	-16	-5	35*	-1	-5
COC(=O)c1cccc(Nc2nc(-c3cccnc3)nc3ccccc23)c1	24	0	18	16	43*	-2	53*
COc1cccc(CN(C)C(=O)c2cc(COc3c(F)cccc3F)on2)c1	23	-3	7	51	11	-3	.
Cc1cc(Oc2cccnc2)ccc1NC(=O)Cc1cn(C)c2ccccc12	.	.	2	.	1	.	.
CC(c1ccccc1)C1C(C#N)=C(N)SC(N)=C1C#N (configuration not stated)	19	-1	1	6	16	1	.
O=C1Cc2ccccc2C(=O)N1	.	.	36*	.	26*	.	28*
Cc1ccc2[nH]c3c(=O)n(CC(=O)N4CC(C)CC(C)C4)ncc3c2c1 (configuration not stated)	40	2	17	5	31*	-1	41*
CC(C)CCC(CCNCc1ccccn1)c1ccc(Cl)cc1 (configuration not stated)	15	-1	4	-11	31*	0	-9
O=C(O)C1Nc2c(Cl)cc(Cl)cc2C2C=CCC12 (configuration not stated)	-47	4	.	3	.	0	.
SMILES	PHOSPHO1 block	VIM-2 inhibitor	ASAP1 GAP inh	Calb FLC	ARFGAP1 inh	IMP-1 inh	ARFGAP1 confirm
O=[N+]([O-])c1ccc(N/N=C2\CC3CC=CC23)cc1 (configuration not stated)	12	1	7	-2	28*	-1	3
CC(Nc1nc(N2CCNCC2)nc2ccccc12)c1ccccc1 (configuration not stated)	0	0	-10	-14	26*	-3	8
Cc1ccc(S(=O)(=O)N(Cc2ccccc2F)C(=O)N2CCN(C)CC2)cc1	.	.	-3	9	29*	.	6
Cc1ccc(S(=O)(=O)N2CCC(=O)N(CCOC(=O)Nc3ccc(C)c(C)c3)CC2)cc1	8	-2	13	29	35*	0	0
Clc1ccc(-c2nnc3sc(-c4ccco4)nn23)c(Cl)c1	-18	.	.	.	.	.	.
COc1ccc([N+](=O)[O-])cc1CN1CCN(c2ncc(Cc3ccccc3)cn2)CC1	.	.	-4	.	26*	.	-2
CC1CC(C)CN(C(=O)COC(=O)c2cc3ccccc3cc2O)C1 (configuration not stated)	23	-4	12	20	37*	-3	32*
CCN(CC)C(=O)c1cccc(-c2csc(C(C)(O)c3cccc(F)c3)n2)c1 (configuration not stated)	.	.	-6	.	-2	.	.
Cc1ccc(S(=O)(=O)N2CCC(C(=O)Nc3nnc(-c4ccco4)s3)CC2)cc1	-16	-1	-6	-7	7	0	.
Cn1c(=O)c2cc(NC(=S)NC3CCCCC3)ccc2n1Cc1ccc(Cl)cc1	.	.	-5	.	3	.	.
Cc1ccc(F)c(S(=O)(=O)NC(=O)C2(C)CCN2C(=O)CC(c2ccccc2)c2ccccc2)c1 (configuration not stated)	.	.	-11	.	2	.	.
O=C(Nc1nc(-c2cccc3ccccc23)cs1)c1ccc2c(c1)S(=O)(=O)c1ccccc1C2=O	35	-2	-8	11	34*	-3	0
Cc1ccc(NC(=O)Nc2cccs2)cc1	9	-2	-9	-6	0	-1	.
O=C(CC1CCCC1)N[C@@H](Cc1cccnc1)C(=O)N1CCC[C@H]1C(=O)NCCc1ccccc1Cl	.	.	6	.	-3	.	.
CCOc1ccc2oc(C(=O)OCC(=O)N3CC(C)OC(C)C3)c(C)c2c1 (configuration not stated)	.	.	18	.	26*	.	33*
CCOc1ccc2oc(C(=O)OCC(=O)N3CCCC(C)C3)c(C)c2c1 (configuration not stated)	.	.	19	.	33*	.	33*
